Source: publication PMC5091660 (Journal of medicinal chemistry, 2016)
Entries after “also recorded” stand apart in the source; their conditions may differ. Values belong to the compound of their own block, whether it stands above or below them.

Legend:
[1] = biological target: T1, S1P1 (Homo sapiens, UniProt P21453); assay: competitive [^32P]S1P binding assay, S1P1; conditions: for IC50: S1P1 IC50, competition with [^32P]S1P, cell membranes expressing recombinant human S1P1; for decrease in S1P1 binding affinity relative to 28c: head group change of 28c
T1 sequence (P21453 whole entry): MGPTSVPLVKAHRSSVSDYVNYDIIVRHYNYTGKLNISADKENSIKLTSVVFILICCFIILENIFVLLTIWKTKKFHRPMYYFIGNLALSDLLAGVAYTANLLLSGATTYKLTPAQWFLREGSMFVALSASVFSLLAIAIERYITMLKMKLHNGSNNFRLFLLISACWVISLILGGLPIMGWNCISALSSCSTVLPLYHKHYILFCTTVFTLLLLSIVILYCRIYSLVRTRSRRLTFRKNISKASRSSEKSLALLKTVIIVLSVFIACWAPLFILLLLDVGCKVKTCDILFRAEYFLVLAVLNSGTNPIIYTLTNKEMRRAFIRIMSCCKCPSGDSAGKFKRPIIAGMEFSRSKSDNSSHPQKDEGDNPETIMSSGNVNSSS

[2] = biological target: T1, S1P1; assay: in vitro functional assay; type: cell-based
How it was run: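 S1P1-TANGO-U2OS cells at 312,500 cells/mL in unsupplemented Freestyle Expression Medium were grown 48 h at 37 °C, 5% CO2. Test compound in DMSO was added (controls 0.5% DMSO final), then incubated 5 h at 37 °C. LiveBLAzer FRET substrate mix with 10 mM probenecid was added for 2 h at r.t. in the dark. Read-out: excitation 405 nm, emission 460 and 535 nm.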

[3] = biological target: recombinant human S1P2 (Homo sapiens, UniProt O95136); assay: competitive [^32P]S1P binding assay, S1P2
Sequence of recombinant human S1P2 (O95136 whole entry): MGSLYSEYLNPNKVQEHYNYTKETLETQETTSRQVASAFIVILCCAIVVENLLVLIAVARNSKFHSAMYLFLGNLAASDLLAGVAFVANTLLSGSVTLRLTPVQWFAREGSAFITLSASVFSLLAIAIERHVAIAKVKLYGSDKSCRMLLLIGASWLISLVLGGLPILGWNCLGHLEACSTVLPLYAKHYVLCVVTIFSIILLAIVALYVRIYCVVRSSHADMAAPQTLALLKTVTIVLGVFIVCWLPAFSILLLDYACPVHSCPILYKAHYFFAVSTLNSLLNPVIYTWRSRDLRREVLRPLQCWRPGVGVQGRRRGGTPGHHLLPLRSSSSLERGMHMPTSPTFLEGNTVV

[4] = biological target: recombinant human S1P3 (Homo sapiens, UniProt Q99500); assay: competitive [^32P]S1P binding assay, S1P3
Sequence of recombinant human S1P3 (Q99500 whole entry): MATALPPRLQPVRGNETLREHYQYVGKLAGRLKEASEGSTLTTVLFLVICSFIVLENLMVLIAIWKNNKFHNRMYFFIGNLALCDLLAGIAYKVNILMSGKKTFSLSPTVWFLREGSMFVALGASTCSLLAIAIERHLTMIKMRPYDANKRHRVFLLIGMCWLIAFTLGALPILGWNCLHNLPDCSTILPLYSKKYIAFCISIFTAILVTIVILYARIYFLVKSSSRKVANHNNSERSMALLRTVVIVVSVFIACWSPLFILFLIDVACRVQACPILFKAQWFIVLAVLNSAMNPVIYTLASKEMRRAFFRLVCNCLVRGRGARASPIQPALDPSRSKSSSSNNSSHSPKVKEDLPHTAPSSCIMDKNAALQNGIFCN

[5] = system: liver of LPS-treated mice; assay: [^15O]water microPET study of liver blood flow in LPS-treated and sham mice; type: in vivo, C57BL/6 mice; conditions: 10 min scan after bolus injection via tail vein
How it was run: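 Adult male C57BL/6 mice (18–23 g) were pretreated ~24 h earlier with saline or LPS and kept under 2–3% isoflurane via nose cone on an Inveon PET/CT. After a transmission scan and CT, they received a bolus of [15O]water (30–55 MBq) by tail vein, followed by a 10 min dynamic scan, ~30 min before the 18F scan. Liver activity was expressed as SUV.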

[6] = system: liver of LPS-treated mice; assay: acute biodistribution in LPS-treated and sham mice; type: in vivo, C57BL/6 mice; conditions: n = 4 per group
How it was run: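 About 24 h after sham or LPS treatment, mice received the 18F-labelled test compound (~20 μCi, 0.74 MBq, in 10% ethanol/saline) by tail vein. A separate set received [99mTc]mebrofenin (~4 μCi, 148 KBq) under 2–3% isoflurane/oxygen. Mice were euthanized at 30 or 60 min (n = 4 per group per tracer). Tissues were weighed and gamma-counted against a dilution of the injectate.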

IC50 [1]: 76.4 ± 21.6 nM
Compound: O=C(O)C1CN(Cc2ccc3oc(-c4ccc(OCCF)c(C(F)(F)F)c4)nc3c2)C1 [Compound 15b, 1-((2-(4-(2-Fluoroethoxy)-3-(trifluoromethyl)phenyl)benzo[d]-oxazol-5-yl)methyl)azetidine-3-carboxylic Acid]

IC50 [1]: 334 ± 59 nM | EC50 [2]: 2.99 nM
Compound: O=C(O)c1ccc(-c2ccc3oc(-c4ccc(-c5ccc(F)nc5)c(C(F)(F)F)c4)nc3c2)s1 [Compound 16, 5-(2-(4-(6-Fluoropyridin-3-yl)-3-(trifluoromethyl)phenyl)benzo-[d]oxazol-5-yl)thiophene-2-carboxylic Acid]

EC50 [2]: 0.76 nM
Compound: O=C(O)C1CCN(c2ccc3oc(-c4ccc(-c5ccc(F)cc5)c(C(F)(F)F)c4)nc3c2)CC1 [Compound 18a, 1-(2-(4′-Fluoro-2-(trifluoromethyl)-[1,1′-biphenyl]-4-yl)benzo[d]-oxazol-5-yl)piperidine-4-carboxylic Acid]

EC50 [2]: 3.04 nM
Compound: O=C(O)C1CCN(c2ccc3oc(-c4ccc(-c5ccccc5OCCF)c(C(F)(F)F)c4)nc3c2)CC1 [Compound 18b, 1-(2-(2′-(2-Fluoroethoxy)-2-(trifluoromethyl)-[1,1′-biphenyl]-4-yl)benzo[d]oxazol-5-yl)piperidine-4-carboxylic Acid]

EC50 [2]: 11.1 nM
Compound: O=C(O)C1CCN(c2ccc3oc(-c4ccc(-c5ccc(OCCF)cc5)c(C(F)(F)F)c4)nc3c2)CC1 [Compound 18c, 1-(2-(4′-(2-Fluoroethoxy)-2-(trifluoromethyl)-[1,1′-biphenyl]-4-yl)benzo[d]oxazol-5-yl)piperidine-4-carboxylic Acid]

IC50 [1]: 498 ± 335 nM | EC50 [2]: 4.47 nM
Compound: O=C(O)C1CCN(c2ccc3oc(-c4ccc(-c5ccc(C(F)(F)F)cc5)c(C(F)(F)F)c4)nc3c2)CC1 [Compound 18d, 1-(2-(2,4′-Bis(trifluoromethyl)-[1,1′-biphenyl]-4-yl)benzo[d]-oxazol-5-yl)piperidine-4-carboxylic Acid]

EC50 [2]: 4.9 nM
Compound: COc1cccc(-c2ccc(-c3nc4cc(N5CCC(C(=O)O)CC5)ccc4o3)cc2C(F)(F)F)c1 [Compound 18e, 1-(2-(3′-Methoxy-2-(trifluoromethyl)-[1,1′-biphenyl]-4-yl)benzo-[d]oxazol-5-yl)piperidine-4-carboxylic Acid]

IC50 [3]: > 1000 nM
Compound: CCOc1ccc(-c2nc(-c3ccc(CN4CC(C(=O)O)C4)cc3)no2)cc1 [Compound 28a, 1-(4-(5-(4-Ethoxyphenyl)-1,2,4-oxadiazol-3-yl)benzyl)azetidine-3-carboxylic Acid]

IC50 [3]: > 1000 nM | IC50 [4]: > 1000 nM
Compound: O=C(O)C1CN(Cc2ccc(-c3noc(-c4ccc(OCCF)cc4)n3)cc2)C1 [Compound 28b, 1-(4-(5-(4-(2-Fluoroethoxy)phenyl)-1,2,4-oxadiazol-3-yl)benzyl)-azetidine-3-carboxylic Acid]

IC50 [3]: > 1000 nM | IC50 [4]: > 1000 nM
Compound: O=C(O)C1CN(Cc2ccc(-c3noc(-c4ccc(OCCF)c(C(F)(F)F)c4)n3)cc2)C1 [Compound 28c, 1-(4-(5-(4-(2-Fluoroethoxy)-3-(trifluoromethyl)phenyl)-1,2,4-oxadiazol-3-yl)benzyl)azetidine-3-carboxylic Acid]

decrease in S1P1 binding affinity relative to 28c [1]: 20 fold | IC50 [3]: > 1000 nM | IC50 [4]: > 1000 nM
Compound: O=C(O)C1CCN(Cc2ccc(-c3noc(-c4ccc(OCCF)c(C(F)(F)F)c4)n3)cc2)CC1 [Compound 28d, 1-(4-(5-(4-(2-Fluoroethoxy)-3-(trifluoromethyl)phenyl)-1,2,4-oxadiazol-3-yl)benzyl)piperidine-4-carboxylic Acid]

decrease in S1P1 binding affinity relative to 28c [1]: over 100 fold
Compound: FCCOc1ccc(-c2nc(-c3ccc(CNCc4nnn[nH]4)cc3)no2)cc1C(F)(F)F [Compound 28e, N-((1H-Tetrazol-5-yl)methyl)-1-(4-(5-(4-(2-fluoroethoxy)-3-(trifluoromethyl)phenyl)-1,2,4-oxadiazol-3-yl)phenyl)methanamine]

IC50 [1]: > 100 nM
Compound: COc1ccc(-c2nc(-c3ccc(CN4CC(C(=O)O)C4)cc3)no2)cc1C(F)(F)F [Compound 28f, 1-(4-(5-(4-Methoxy-3-(trifluoromethyl)phenyl)-1,2,4-oxadiazol-3-yl)benzyl)azetidine-3-carboxylic Acid]

Compound: [15OH2] [[^15O]water]
liver uptake (TAC) in LPS-treated mice compared to sham mice [5]: no difference; also recorded: no significant change

Compound: [^99mTc]-N-(3-bromo-2,4,6-trimethyacetanilide) iminodiacetic acid [[^99mTc]mebrofenin]
liver uptake in LPS-treated mice compared with sham mice ([6]; 30 min postinjection): increased | liver uptake in LPS-treated mice compared with sham mice ([6]; 60 min postinjection): absence of a significant difference; also recorded: no significant difference
